Results from ChEMBL document CHEMBL1287681, “Tetrahydrocarboline analogs as MCH-1 antagonists” (Bioorg Med Chem Lett, 2010).
In brackets after ≈: the same amount, converted by molar mass.

How the values were obtained:
[1] = target: T1, Melanin-concentrating hormone receptor 1 (Homo sapiens, UniProt Q99705); assay: Displacement of [3H]4-(benzyloxy)-1-(1-(2-(pyrrolidin-1-yl)ethyl)-1H-indazol-5-yl)pyridin-2(1H)-one from MCH-1 receptor expressed in CHO-K1 cells; type: cell-based
Method in brief: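 Membranes from stable CHO-K1 cells expressing human MCH-1 receptor (8.92 µg protein) incubated 60 min at 25 °C with 1.4 nM tritiated indazolyl-pyridinone radioligand ± test compound in 50 mM Tris–HCl, pH 7.4. Nonspecific binding defined with 50 µM of a piperazinylpropyl urea ligand. Values are means of at least two determinations, each within 40% of the mean.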

[2] = Ionisation constant for the compound; type: physicochemical
[3] = target: T1, Melanin-concentrating hormone receptor 1; assay: Antagonist activity at MCH-1 receptor; type: functional
Method in brief: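 Functional antagonism read as Ca2+ mobilization in an Aequorin cell line expressing recombinant MCH-1 receptor, run by a contract lab.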

Cytochrome P450 1A2 = target: T2, Cytochrome P450 1A2 (Homo sapiens, UniProt P05177); assay: (§1) Inhibition of CYP1A2; type: ADME
T2 sequence (P05177 whole entry): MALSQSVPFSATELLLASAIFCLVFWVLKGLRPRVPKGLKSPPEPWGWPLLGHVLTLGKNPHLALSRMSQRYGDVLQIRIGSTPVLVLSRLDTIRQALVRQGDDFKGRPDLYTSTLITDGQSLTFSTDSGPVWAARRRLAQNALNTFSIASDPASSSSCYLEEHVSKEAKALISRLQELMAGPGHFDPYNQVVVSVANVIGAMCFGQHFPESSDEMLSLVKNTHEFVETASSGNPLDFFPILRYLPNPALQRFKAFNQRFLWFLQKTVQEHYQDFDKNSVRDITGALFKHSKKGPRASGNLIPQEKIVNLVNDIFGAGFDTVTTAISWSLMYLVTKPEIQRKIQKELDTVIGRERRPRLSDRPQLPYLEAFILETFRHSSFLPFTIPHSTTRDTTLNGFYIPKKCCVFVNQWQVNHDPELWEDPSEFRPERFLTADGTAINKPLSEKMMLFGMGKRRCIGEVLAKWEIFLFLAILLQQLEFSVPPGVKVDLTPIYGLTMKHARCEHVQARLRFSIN

[4] = Half life in human liver microsome; type: ADME; details: liver microsomes
Method in brief: (§2)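 Half-life in mouse or human liver microsomes, reported in min.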

[5] = Plasma protein binding in DIO mouse at 30 mg/kg, po; type: ADME, organism-based; design: dose 30 mg/kg, route oral; details: read-out: PPB (converted)
Method in brief: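 Mouse plasma protein binding determined by ultrafiltration.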

[6] = Half life in mouse liver microsome; type: ADME; details: liver microsomes; method in brief: as §2
Cytochrome P450 2B6 = target: T3, Cytochrome P450 2B6 (Homo sapiens, UniProt P20813); assay: Inhibition of CYP2B6; type: ADME
T3 sequence (P20813 whole entry): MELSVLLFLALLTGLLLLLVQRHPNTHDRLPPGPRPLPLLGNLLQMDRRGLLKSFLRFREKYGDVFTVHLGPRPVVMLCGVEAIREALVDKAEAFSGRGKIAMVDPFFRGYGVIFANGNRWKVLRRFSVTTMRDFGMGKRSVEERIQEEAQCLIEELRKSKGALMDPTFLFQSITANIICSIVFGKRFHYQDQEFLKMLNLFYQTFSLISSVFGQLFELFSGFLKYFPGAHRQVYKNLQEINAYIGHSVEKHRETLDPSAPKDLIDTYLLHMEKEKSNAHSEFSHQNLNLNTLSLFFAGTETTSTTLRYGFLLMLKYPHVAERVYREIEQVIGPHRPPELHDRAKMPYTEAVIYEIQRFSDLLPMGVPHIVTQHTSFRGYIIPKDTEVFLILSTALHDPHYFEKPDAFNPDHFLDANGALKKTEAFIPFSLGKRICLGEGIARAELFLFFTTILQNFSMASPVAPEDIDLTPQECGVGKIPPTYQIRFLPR

[7] = Drug level in DIO mouse plasma at 30 mg/kg, po after 6 hrs; type: ADME, organism-based; design: dose 30 mg/kg, route oral
Method in brief: (§3)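 DIO mice given 30 mg/kg orally. Plasma (ng/mL) and brain (ng/g) concentrations measured 6 h post dose; AUC determined from 0 to 6 h.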

[8] = Ratio of drug level in brain to plasma in DIO mouse at 30 mg/kg, po; details: read-out: BPR
[9] = Drug level in DIO mouse brain at 30 mg/kg, po after 6 hrs; type: ADME, organism-based; design: dose 30 mg/kg, route oral; details: read-out: Drug uptake; method in brief: as §3
[10] = Aqueous solubility of the compound in PBS buffer at pH 7.4 after 24 hrs; type: physicochemical
Method in brief: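 Solubility measured in PBS at pH 7.4 after a 24 h equilibration period.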

Mus musculus [11] = assay: Antiobesity activity in diet-induced obese mouse assessed as reduction in body weight at 30 mg/kg qd; type: functional; design: scale not given: the % may be the effect or the level left
Method in brief: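 Male C57BL/6J diet-induced obese mice dosed orally once daily, 30 mg/kg in 1% methylcellulose in water, for 5 days. Body weight tracked daily; % difference from vehicle control on Day 6. Adjusted means, n = 8–10, ANCOVA with Day 1 body weight as covariate, then Dunnett's test.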

Cytochrome P450 3A4 = Cytochrome P450 3A4 (Homo sapiens, UniProt P08684); assay: Inhibition of CYP3A4; type: ADME
[12] = AUC (0 to 6 hrs) in DIO mouse at 30 mg/kg, po; type: ADME, organism-based; design: time < 6 hr, dose 30 mg/kg, route oral; details: plasma; method in brief: as §3
Cytochrome P450 2D6 = Cytochrome P450 2D6 (Homo sapiens, UniProt P10635); assay: Inhibition of CYP2D6; type: ADME
CYP1A2 = target: T4, CYP1A2 (Homo sapiens, UniProt P05177); assay: as §1; type: ADME
T4 sequence (P05177 whole entry): T2 sequence (P05177 whole entry)

Mus musculus [13] = assay: Antiobesity activity in diet-induced obese mouse assessed as reduction in body weight at 30 mg/kg bid; type: functional; design: scale not given: the % may be the effect or the level left
Mus musculus [14] = assay: Antiobesity activity in diet-induced obese mouse assessed as reduction in body weight at 60 mg/kg qd; type: functional; design: scale not given: the % may be the effect or the level left
[15] = Stability in human liver microsome assessed as compound remaining after 1 hr; type: ADME; details: liver microsomes, read-out: Stability
Method in brief: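 Human liver microsome incubation; percentage of parent remaining after 1 h.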

Cytochrome P450 2C9 = Cytochrome P450 2C9 (Homo sapiens, UniProt P11712)
Cytochrome P450 2C19 = Cytochrome P450 2C19 (Homo sapiens, UniProt P33261)
[16] = Ratio of drug level in brain to plasma in lean mouse at 10 mg/kg, po; details: read-out: BPR
[17] = tested on: panel of 30 GPCRs and transporters (off-target); assay: Inhibition of panel of 30 GPCRs and transporters at 1 uM

T1 sequence (Q99705 whole entry): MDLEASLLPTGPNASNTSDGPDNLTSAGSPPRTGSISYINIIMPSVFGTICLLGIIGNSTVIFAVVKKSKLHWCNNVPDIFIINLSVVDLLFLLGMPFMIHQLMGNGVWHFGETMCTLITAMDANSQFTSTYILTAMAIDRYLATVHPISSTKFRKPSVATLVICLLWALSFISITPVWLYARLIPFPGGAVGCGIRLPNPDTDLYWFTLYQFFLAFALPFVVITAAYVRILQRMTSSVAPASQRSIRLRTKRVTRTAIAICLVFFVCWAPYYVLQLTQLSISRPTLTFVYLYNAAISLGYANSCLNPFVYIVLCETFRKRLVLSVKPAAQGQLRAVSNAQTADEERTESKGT
Chain of Cytochrome P450 2D6 (P10635 whole entry): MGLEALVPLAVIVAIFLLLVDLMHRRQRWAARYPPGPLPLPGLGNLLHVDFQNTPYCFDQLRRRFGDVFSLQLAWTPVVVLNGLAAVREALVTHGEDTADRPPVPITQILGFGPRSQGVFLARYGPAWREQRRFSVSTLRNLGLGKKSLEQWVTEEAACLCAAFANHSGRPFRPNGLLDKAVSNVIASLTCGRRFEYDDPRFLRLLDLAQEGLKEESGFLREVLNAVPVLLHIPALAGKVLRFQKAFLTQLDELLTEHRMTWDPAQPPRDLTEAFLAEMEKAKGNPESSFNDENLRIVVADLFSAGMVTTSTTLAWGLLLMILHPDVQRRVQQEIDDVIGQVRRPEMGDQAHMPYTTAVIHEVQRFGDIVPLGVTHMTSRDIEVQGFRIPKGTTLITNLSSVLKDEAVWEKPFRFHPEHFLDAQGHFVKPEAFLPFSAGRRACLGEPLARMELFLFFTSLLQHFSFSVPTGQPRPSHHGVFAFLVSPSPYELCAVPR
Chain of Cytochrome P450 3A4 (P08684 whole entry): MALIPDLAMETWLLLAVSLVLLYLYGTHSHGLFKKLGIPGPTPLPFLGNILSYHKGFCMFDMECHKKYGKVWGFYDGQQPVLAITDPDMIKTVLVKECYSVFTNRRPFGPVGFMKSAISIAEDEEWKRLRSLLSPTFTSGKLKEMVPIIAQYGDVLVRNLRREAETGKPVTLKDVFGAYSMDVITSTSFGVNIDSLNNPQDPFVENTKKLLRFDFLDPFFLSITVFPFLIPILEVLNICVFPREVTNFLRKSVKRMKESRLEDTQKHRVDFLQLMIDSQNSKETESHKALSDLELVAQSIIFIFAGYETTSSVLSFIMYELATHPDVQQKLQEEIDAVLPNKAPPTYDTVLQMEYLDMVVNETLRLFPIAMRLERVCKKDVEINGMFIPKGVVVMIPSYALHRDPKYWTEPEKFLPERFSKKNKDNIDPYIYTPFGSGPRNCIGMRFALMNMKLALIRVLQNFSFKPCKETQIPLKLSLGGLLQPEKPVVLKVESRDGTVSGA
Chain of Cytochrome P450 2C19 (P33261 whole entry): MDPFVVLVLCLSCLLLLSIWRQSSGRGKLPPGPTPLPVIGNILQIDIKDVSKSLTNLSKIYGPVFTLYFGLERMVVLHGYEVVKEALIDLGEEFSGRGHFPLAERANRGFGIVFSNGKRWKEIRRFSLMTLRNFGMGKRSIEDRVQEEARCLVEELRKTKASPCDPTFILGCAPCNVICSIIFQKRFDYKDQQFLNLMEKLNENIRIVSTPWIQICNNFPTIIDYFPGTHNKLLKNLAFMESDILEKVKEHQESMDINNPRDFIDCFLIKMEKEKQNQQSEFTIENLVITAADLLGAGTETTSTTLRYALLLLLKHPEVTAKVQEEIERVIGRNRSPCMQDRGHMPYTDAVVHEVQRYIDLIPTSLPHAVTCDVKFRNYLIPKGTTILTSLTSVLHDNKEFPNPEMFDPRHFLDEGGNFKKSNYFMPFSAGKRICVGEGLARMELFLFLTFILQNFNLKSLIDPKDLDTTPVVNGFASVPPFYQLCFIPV
Chain of Cytochrome P450 2C9 (P11712 whole entry): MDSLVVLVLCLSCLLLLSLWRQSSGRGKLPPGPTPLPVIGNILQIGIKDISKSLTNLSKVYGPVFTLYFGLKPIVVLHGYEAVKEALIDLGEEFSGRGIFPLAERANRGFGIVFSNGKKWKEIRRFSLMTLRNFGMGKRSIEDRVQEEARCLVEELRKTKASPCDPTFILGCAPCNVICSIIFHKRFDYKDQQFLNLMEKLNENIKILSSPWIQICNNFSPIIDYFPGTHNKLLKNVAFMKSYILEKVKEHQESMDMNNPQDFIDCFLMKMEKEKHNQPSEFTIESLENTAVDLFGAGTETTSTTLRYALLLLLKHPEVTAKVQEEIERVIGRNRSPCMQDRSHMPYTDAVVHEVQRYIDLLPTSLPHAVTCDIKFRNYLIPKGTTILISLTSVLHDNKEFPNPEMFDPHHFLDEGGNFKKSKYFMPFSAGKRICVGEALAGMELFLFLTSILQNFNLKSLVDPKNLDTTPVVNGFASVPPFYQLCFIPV

Cn1c2c(c3ccc(-n4ccc(-c5ccc(Cl)cc5Cl)cc4=O)cc31)CNCC2
Ki [1]: 0.0072 µM

CN1CCc2c(n(C)c3cc(-n4ccc(-c5ccc(F)cn5)cc4=O)ccc23)C1
Ki [1]: 0.708 µM

Cn1c2c(c3ccc(-n4ccc(OCc5ccccc5)cc4=O)cc31)CCNC2
pKa [2]: 8.81 | IC50 [3]: 0.0144 µM | IC50 (Cytochrome P450 1A2): > 10 µM | half-life [4]: 7.5 h | Ki [1]: 0.0049 µM | fraction unbound [5]: 0.059 | half-life [6]: 8.03 h | IC50 (Cytochrome P450 2B6): > 10 µM | concentration at 6 h [7]: 8.03 µg/mL | Kp [8]: 0.51 | concentration at 6 h [9]: 4.01 µg/mL | solubility at 24 h [10]: > 500 µM | Activity (Mus musculus [11]): 9.1% | IC50 (Cytochrome P450 3A4): 12 µM | AUC(0-t) at 6 h [12]: 41.3 µg·h/mL | IC50 (Cytochrome P450 2D6): > 10 µM

Cn1c2c(c3ccc(-n4ccc(-c5ccc(Cl)cc5)cc4=O)cc31)CCNC2
Ki [1]: 0.011 µM

Cn1c2c(c3ccc(-n4ccc(-c5ccccc5)cc4=O)cc31)CNCC2
Ki [1]: 0.015 µM

COc1ccc(-c2ccn(-c3ccc4c5c(n(C)c4c3)CCNC5)c(=O)c2)c(C)c1
Ki [1]: 0.0076 µM

CN1CCc2c(n(C)c3cc(-n4ccc(OCc5ccccc5)cc4=O)ccc23)C1
IC50 (Cytochrome P450 1A2): > 10 µM | half-life [4]: > 16.7 h | Ki [1]: 0.0052 µM | half-life [6]: 1.05 h | IC50 (Cytochrome P450 2B6): > 10 µM | solubility at 24 h [10]: 93 µM (≈ 37.2 µg/mL) | IC50 (Cytochrome P450 3A4): 24 µM | IC50 (Cytochrome P450 2D6): > 10 µM

COc1cc(Cl)ccc1-c1ccn(-c2ccc3c4c(n(C)c3c2)CNCC4)c(=O)c1
Ki [1]: 0.017 µM

O=c1cc(OCc2ccccc2)ccn1-c1ccc2c(cnn2CCN2CCCC2)c1
pKa [2]: 8.63 | IC50 (CYP1A2): > 10 µM | fraction unbound [5]: 0.086 | Activity (Mus musculus [13]): 6% | concentration at 6 h [7]: 1.95 µg/mL | Kp [8]: 0.72 | concentration at 6 h [9]: 1.38 µg/mL | Activity (Mus musculus [14]): 2.8% | AUC(0-t) at 6 h [12]: 14.8 µg·h/mL

Cn1c2c(c3ccc(-n4ccc(-c5ccc(C(F)(F)F)cc5)cc4=O)cc31)CNCC2
Ki [1]: 0.0042 µM

Cn1c2c(c3ccc(-n4ccc(-c5ccc(Cl)cn5)cc4=O)cc31)CCNC2
Ki [1]: 0.128 µM

Cn1c2c(c3ccc(-n4ccc(-c5ccc(Cl)cc5)cc4=O)cc31)CNCC2
Ki [1]: 0.0027 µM

CN1CCc2c(c3ccc(-n4ccc(-c5ccc(F)cc5)cc4=O)cc3n2C)C1
Ki [1]: 0.0078 µM

CSc1ccc(-c2ccn(-c3ccc4c5c(n(C)c4c3)CNCC5)c(=O)c2)cc1
Ki [1]: 0.0084 µM

COc1ccc(-c2ccn(-c3ccc4c5c(n(C)c4c3)CNCC5)c(=O)c2)c(C)c1
Ki [1]: 0.014 µM

Cn1c2c(c3ccc(-n4ccc(OCc5ccc(C(F)(F)F)cc5)cc4=O)cc31)CNCC2
Ki [1]: 0.0067 µM

CC(=O)N1CCc2c(c3ccc(-n4ccc(OCc5ccccc5)cc4=O)cc3n2C)C1
Ki [1]: 0.168 µM

CN1CCc2c(n(C)c3cc(-n4ccc(-c5ccc(Cl)cc5)cc4=O)ccc23)C1
Ki [1]: 0.0056 µM

Cn1c2c(c3ccc(-n4ccc(OCc5ccccc5)cc4=O)cc31)CNCC2
remaining at 1 h [15]: 98.4% | IC50 (Cytochrome P450 2C9): > 10 µM | IC50 (Cytochrome P450 1A2): > 10 µM | half-life [4]: 7.7 h | Ki [1]: 0.0038 µM | IC50 (Cytochrome P450 2B6): > 10 µM | IC50 (Cytochrome P450 2C19): > 10 µM | solubility at 24 h [10]: 470 µM (≈ 181 µg/mL) | IC50 (Cytochrome P450 3A4): 68 µM | IC50 (Cytochrome P450 2D6): > 10 µM

Cn1c2c(c3ccc(-n4ccc(OCc5ccc(Cl)cc5)cc4=O)cc31)CNCC2
Ki [1]: 0.0042 µM

Cn1c2c(c3ccc(-n4ccc(-c5ccc(C(F)(F)F)cc5)cc4=O)cc31)CCNC2
Ki [1]: 0.011 µM

CN1CCc2c(n(C)c3cc(-n4ccc(OCc5ccc(C(F)(F)F)cc5)cc4=O)ccc23)C1
Ki [1]: 0.025 µM

CN1CCc2c(n(C)c3cc(-n4ccc(-c5ccc(Cl)cc5Cl)cc4=O)ccc23)C1
Ki [1]: 0.014 µM

COc1cc(Cl)ccc1-c1ccn(-c2ccc3c4c(n(C)c3c2)CCNC4)c(=O)c1
Ki [1]: 0.007 µM

CSc1ccc(-c2ccn(-c3ccc4c5c(n(C)c4c3)CCNC5)c(=O)c2)cc1
Ki [1]: 0.0024 µM

COc1ccc(-c2ccn(-c3ccc4c5c(n(C)c4c3)CNCC5)c(=O)c2)cc1
Ki [1]: 0.014 µM

CN1CCc2c(n(C)c3cc(-n4ccc(OCc5ccc(Cl)cc5)cc4=O)ccc23)C1
Ki [1]: 0.0076 µM

Cn1c2c(c3ccc(-n4ccc(OCc5ccccc5)cc4=O)cc31)CN(CCO)CC2
Ki [1]: 0.0036 µM

COc1ccc(-c2ccn(-c3ccc4c5c(n(C)c4c3)CCNC5)c(=O)c2)cc1
Ki [1]: 0.0026 µM

CN1CCc2c(c3ccc(-n4ccc(OCc5ccccc5)cc4=O)cc3n2C)C1
IC50 (Cytochrome P450 1A2): > 10 µM | Kp [16]: 0.9 | half-life [4]: 12.8 h | Ki [1]: 0.0045 µM | fraction unbound [5]: 0.016 | half-life [6]: > 16.7 h | IC50 (Cytochrome P450 2B6): > 10 µM | concentration at 6 h [7]: 5.03 µg/mL | solubility at 24 h [10]: 110 µM (≈ 43.9 µg/mL) | Activity (Mus musculus [11]): 7.2% | inhibition [17]: < 55% | IC50 (Cytochrome P450 3A4): 67 µM | AUC(0-t) at 6 h [12]: 27 µg·h/mL | IC50 (Cytochrome P450 2D6): > 10 µM
